{"data": "Published values from different studies", "target": "Serine/threonine-protein kinase SIK2 (SIK2, Homo sapiens, UniProt Q9H0K1)"}
{"Structure (SMILES)": "Cn1cc(-c2cc(F)cc(N3CCn4c(cc5c4CCCC5)C3=O)c2CO)cc(Nc2ccc(N3CCN(C4COC4)CC3)cn2)c1=O", "observed": "enzyme activity", "mode": "inhibitor", "tested at": "0.1 µM", "measurement": "inhibition", "value": "13%"}
{"Structure (SMILES)": "CC(C)(C)c1cc(C=C(C#N)C#N)cc(Br)c1O", "observed": "enzyme activity", "mode": "inhibitor", "tested at": "0.5 µM", "measurement": "remaining activity", "value": "115%"}
{"Structure (SMILES)": "Cn1cc(-c2cccc(N3CCc4c(sc5c4CC(C)(C)C5)C3=O)c2CO)cc(Nc2ccncn2)c1=O", "observed": "enzyme activity", "mode": "inhibitor", "tested at": "1 µM", "measurement": "inhibition", "value": "4%"}
{"Structure (SMILES)": "Cn1cncc1[C@](O)(COc1ccc(C#N)cc1-c1ccc(OC(F)(F)F)cc1)c1ccc(C#N)cc1", "observed": "cell-free assay", "method": "competition with immobilised ligand", "tested at": "1 µM", "measurement": "remaining binding", "value": "95%"}
{"Structure (SMILES)": "COc1ncccc1-c1cnn2ccc(N3CCN(C(=O)OC(C)C)CC3)nc12", "observed": "binding", "method": "competition with immobilised ligand", "tested at": "1 µM", "measurement": "remaining binding", "value": "50%"}
{"Structure (SMILES)": "O=C(NCc1ncc(C(F)(F)F)cc1Cl)c1ccc2c(c1)C1(CCS(=O)(=O)CC1)[C@H](C1CC1)N2S(=O)(=O)c1ccc(F)cc1", "observed": "cell-free assay", "method": "competition with immobilised ligand", "tested at": "1 µM", "measurement": "remaining binding", "value": "96%"}
{"Structure (SMILES)": "O=c1[nH]c2ccccc2n1C1CCN(Cc2ccc(-c3[nH]c4cc5ncnc5cc4nc3-c3ccccc3)cc2)CC1", "observed": "cell-free assay", "tested at": "0.5 µM", "measurement": "remaining signal", "value": "114%"}
{"Structure (SMILES)": "Cc1nn(C)cc1-c1nc2c(N3CCN(Cc4ccc(Cl)cc4)CC3)c(Cl)cnc2[nH]1", "observed": "binding", "method": "competition with immobilised ligand", "tested at": "1 µM", "measurement": "remaining binding", "value": "36%"}
